Active and inactive are the calls of the source. The calls are words filed in the database; no cut-off is given here. Some results are limits rather than exact numbers.

The target in assay [1] is T1, DNA topoisomerase 1 (Homo sapiens) (UniProt P11387).
T1 sequence (whole entry): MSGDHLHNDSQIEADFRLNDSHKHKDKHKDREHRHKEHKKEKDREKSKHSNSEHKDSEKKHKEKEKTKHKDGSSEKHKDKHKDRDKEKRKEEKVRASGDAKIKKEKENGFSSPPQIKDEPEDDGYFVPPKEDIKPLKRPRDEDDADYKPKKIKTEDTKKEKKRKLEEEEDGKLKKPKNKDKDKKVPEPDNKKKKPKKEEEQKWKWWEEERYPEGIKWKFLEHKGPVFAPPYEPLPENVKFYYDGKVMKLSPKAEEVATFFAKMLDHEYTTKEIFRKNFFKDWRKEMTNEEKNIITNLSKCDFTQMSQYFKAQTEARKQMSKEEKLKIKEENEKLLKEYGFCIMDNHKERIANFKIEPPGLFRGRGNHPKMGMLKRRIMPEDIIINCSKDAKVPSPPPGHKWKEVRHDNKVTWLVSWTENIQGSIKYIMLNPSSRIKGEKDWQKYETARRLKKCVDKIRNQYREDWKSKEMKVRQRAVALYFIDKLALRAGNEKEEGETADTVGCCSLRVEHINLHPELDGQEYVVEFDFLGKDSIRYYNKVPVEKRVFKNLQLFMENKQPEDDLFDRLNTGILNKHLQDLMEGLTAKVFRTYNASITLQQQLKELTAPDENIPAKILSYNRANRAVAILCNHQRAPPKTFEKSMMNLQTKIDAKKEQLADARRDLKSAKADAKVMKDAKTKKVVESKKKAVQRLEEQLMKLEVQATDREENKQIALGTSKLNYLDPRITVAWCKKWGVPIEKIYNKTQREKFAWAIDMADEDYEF
The experiment in a line: Inhibition of recombinant human topoisomerase-1 assessed as reduction in relaxation of supercoiled pBR322 DNA substrate at 100 uM after 30 mins by ethidium bromide staining based agarose gel electrophoresis relative to control. In short, it runs like this:
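pBR322 DNA (0.1 µg) and recombinant human Topo I (0.2 units) incubated ± compound 30 min at 37 °C in supplier's Topo I buffer; compounds from DMSO stocks. Stopped with bromophenol blue/xylene cyanol/glycerol dye. Read-out: 1% agarose in 1× TAE, 100 V for 30 min, EB stain (0.5 µg/mL). Percent inhibition from gray-scale band analysis; camptothecin positive control.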

The next assay deals with MCF7. The experiment in a line: Cytotoxicity against human MCF7 cells assessed as reduction in cell viability after 48 hrs by MTT assay. The class given is functional, cell-based. To be noted: MCF7, 48 h. Put shortly:
(§1)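 MCF-7, HeLa and A549 cells seeded at 3.5 × 10^3 per well in medium with 10% FBS and left overnight. Medium then replaced with fresh medium holding a range of compound concentrations for 48 h. MTT (5 mg/mL) added, 4 h at 37 °C. Formazan dissolved in DMSO, absorbance read at 570 nm. Triplicate wells per dose; IC50 derived.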
In general terms: Formazan colour is commonly taken as a measure of viable cells.

Another assay relates to HeLa. The experiment in a line: Cytotoxicity against human HeLa cells assessed as reduction in cell viability after 48 hrs by MTT assay. The class given is functional, cell-based. Put shortly: as §1
The next assay concerns A549. The experiment in a line: Cytotoxicity against human A549 cells assessed as reduction in cell viability after 48 hrs by MTT assay. The class given is functional, cell-based. To be noted: A549, 48 h. Put shortly:
as §1

Assay [2] addresses T1, DNA topoisomerase 1 (Homo sapiens). Put plainly: Inhibition of recombinant human topoisomerase-1 assessed as DNA insertion by measuring drug-DNA-enzyme ternary complex formation up to 100 uM using supercoiled pBR322 DNA substrate after 30 mins by ethidium bromide staining based agarose gel electrophoresis. In short, it runs like this:
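Supercoiled pBR322 DNA (0.1 µg) in Topo I buffer (50 mM Tris-HCl pH 7.5, 10 mM MgCl2, 50 mM KCl, 0.1 mM EDTA, 0.5 mM DTT, BSA) pre-incubated with compound 10 min at 25 °C. Excess Topo I (4 units) then added, 30 min at 37 °C. Read-out: 1% agarose/TAE electrophoresis, EB staining, UV imaging. Ethidium bromide positive control; camptothecin negative control.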

For assay [3] the target is unchanged. Put plainly: Inhibition of recombinant human topoisomerase-1 assessed as DNA insertion by measuring drug-DNA-enzyme ternary complex formation up to 25 uM using supercoiled pBR322 DNA substrate after 30 mins by ethidium bromide staining based agarose gel electrophoresis. In short, it runs like this: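 Supercoiled pBR322 DNA (0.1 µg) preincubated with compound 10 min at 25 °C, then excess Topo I (4 units) added, 30 min at 37 °C in 20 µL Tris-HCl pH 7.5 buffer with MgCl2, KCl, EDTA, DTT, BSA. Run on 1% agarose in TAE 40 min, EB post-stained, UV-imaged. Unwinding read as supercoiled retained versus relaxed.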

The target is the same in assay [4]. The experiment in a line: Poison activity at recombinant human topoisomerase-1 assessed as stabilization of DNA-enzyme cleavage complex by measuring increase in linear DNA using supercoiled pBR322 DNA substrate after 30 mins by ethidium bromide staining based agarose gel electrophoresis.
Assay [5] shares this target. Put plainly: Inhibition of recombinant human topoisomerase-1 assessed as interference in DNA binding to enzyme by measuring reduction in enzyme-DNA complex using supercoiled pBR322 DNA substrate preincubated for 20 mins followed by substrate addition measured after 3 mins by electrophoretic mobility shift assay.

Regarding `C=C1OC(=O)C=C1Cc1ccc(NC(=O)c2ccccc2)cc1`, the inhibition – broadly, the share of the control response that was lost under treatment – in assay [1] was 28.7%. Also, the half-maximal inhibitory concentration (IC50) (usually the concentration needed to halve the response being measured) is greater than 50 µM in the assay on MCF7, 48.3 µM with HeLa and 49.8 µM in the assay on A549. Besides, the inhibition result in assay [2] was “inactive”.
The matching figures for `C=C1OC(=O)C=C1Cc1ccc(NC(=O)Cc2ccc(F)cc2)cc1`: 43.3%, 16 µM, 16.2 µM, 22.8 µM and “inactive”.
As to `O=C(Cc1cccc(C(F)(F)F)c1)Nc1ccc(CC2=CC(=O)OC2)cc1`, the inhibition in assay [1] was determined as 12.3%. Also, the IC50 in the assay on MCF7 was 40.1 µM; in the assay with HeLa, 44 µM; in the assay with A549 it was greater than 50 µM.
In the same order, the values of `O=C(/C=C/c1cccc(F)c1)Nc1ccc(CC2=CC(=O)OC2)cc1` are 13.1%, 39 µM, 49 µM and greater than 50 µM.
In the case of `C=C1OC(=O)C=C1Cc1ccc(NC(=O)Cc2ccc(Cl)cc2)cc1`, in assay [1], the inhibition was determined as 30.3%. Also, the figures for the 50% inhibitory concentration (IC50) with MCF7, in the assay with HeLa and in the assay on A549 were 37.4 µM, 35.5 µM and 37.6 µM, respectively. In assay [2], the inhibition entry was “inactive”.
As for `C=C1OC(=O)C=C1Cc1ccc(NC(=O)Cc2ccccc2)cc1`, the inhibition in assay [1] worked out at 28.5%. The IC50 is greater than 50 µM in the assay with MCF7, greater than 50 µM in the assay on HeLa and 39 µM in the assay with A549. For the same compound, the inhibition result in assay [2] was “inactive”.
With `O=C(/C=C/c1ccccc1F)Nc1ccc(CC2=CC(=O)OC2)cc1`, the inhibition in assay [1] stood at 11.7%. The IC50 in the assay on MCF7 was greater than 50 µM; in the assay on HeLa, 45.8 µM; in the assay on A549 it was 40 µM.
Turning to `C=C1OC(=O)C=C1Cc1ccc(NC(=O)Cc2ccc(C)cc2)cc1`, the inhibition in assay [1] amounted to 47.9%. Besides, the IC50 in the assay on MCF7 worked out at 3.94 µM; in the assay with HeLa, 7.12 µM; with A549 it was 7.79 µM. The inhibition entry in assay [2] was “inactive”.
The matching figures for `C=C1OC(=O)C=C1Cc1ccc(NC(=O)Cc2ccc(C(F)(F)F)cc2)cc1`: 34.9%, 39.8 µM, 39.7 µM, 42.9 µM and “inactive”.
Take `CC[n+]1c(-c2ccccc2)c2cc(N)ccc2c2ccc(N)cc21`: the inhibition result in assay [3] was “Active”.
For the compound `C=C1OC(=O)C=C1Cc1ccc(NC(=O)/C=C/c2ccccc2F)cc1`, in assay [1], the inhibition is 44.6%. Further, the half-maximal inhibitory concentration (IC50) in the assay with MCF7 was found to be 13.8 µM; with HeLa, 6.93 µM; in the assay on A549, 7.41 µM. In assay [2], the inhibition entry was “inactive”.
In the case of `C=C1OC(=O)C=C1Cc1ccc(NC(=O)/C=C/c2ccc(F)cc2)cc1`, the inhibition in assay [1] was 94%; in assay [5], “Dose-dependent effect”. In addition, the 50% inhibitory concentration (IC50) amounted to 4.43 µM in the assay with MCF7, 2.77 µM with HeLa and 3.46 µM in the assay with A549. For the same compound, the inhibition entry in assay [2] is “inactive”. For the same compound, the Activity result in assay [4] is “Dose-dependent effect”.
With `Cc1ccc(CC(=O)Nc2ccc(CC3=CC(=O)OC3)cc2)cc1`, the inhibition in assay [1] is 19.4%. In addition, the values for the IC50 with MCF7, in the assay with HeLa and with A549 were 49.2 µM, greater than 50 µM and 41.4 µM, respectively.
In the case of `C=C1OC(=O)C=C1Cc1ccc(NC(=O)/C=C/c2cccc(F)c2)cc1`, the inhibition in assay [1] was 34.5%. The IC50 with MCF7 was found to be 39 µM; in the assay on HeLa, 30.2 µM; in the assay on A549, 35.2 µM. Besides, the inhibition entry in assay [2] is “inactive”.
For the compound `O=C(Cc1ccccc1C(F)(F)F)Nc1ccc(CC2=CC(=O)OC2)cc1`, the inhibition in assay [1] came to 20.3%. For the same compound, the IC50 in the assay with MCF7 turned out to be 43.8 µM; in the assay on HeLa it was 44.6 µM; in the assay on A549 it was 48.9 µM.
In the same order, the values of `O=C(/C=C/c1ccc(F)cc1)Nc1ccc(CC2=CC(=O)OC2)cc1` are 12.1%, 47.9 µM, greater than 50 µM and 41.8 µM.
The matching figures for `O=C(Cc1ccc(C(F)(F)F)cc1)Nc1ccc(CC2=CC(=O)OC2)cc1`: 11%, 46.4 µM, 48.8 µM and 45.8 µM.
For `C=C1OC(=O)C=C1Cc1ccc(NC(=O)/C=C/c2ccccc2)cc1`, the inhibition in assay [1] turned out to be 48.6%. Moreover, the IC50 in the assay on MCF7 came to 9.49 µM; in the assay with HeLa, 7.34 µM; with A549, 14.8 µM. Moreover, in assay [2], the inhibition entry is “inactive”.
Turning to `CC[C@@]1(O)C(=O)OCc2c1cc1n(c2=O)Cc2cc3ccccc3nc2-1` [CAMPTOTHECIN], the results for the IC50 in the assay with MCF7, with HeLa and in the assay on A549 were 71.3 µM, 60 µM and 0.24 µM, respectively.
Consider `C=C1OC(=O)C=C1Cc1ccc(NC(=O)Cc2cccc(Cl)c2)cc1`, for which, in assay [1], the inhibition amounted to 22.5%. Moreover, the values for the IC50 in the assay with MCF7, in the assay on HeLa and with A549 were 42.9 µM, 45.8 µM and 41 µM, respectively. Also, in assay [2], the inhibition entry was “inactive”.
In the same order, the values of `C=C1OC(=O)C=C1Cc1ccc(NC(=O)Cc2ccccc2Cl)cc1` are 21.3%, 40.9 µM, 42.6 µM, 48.8 µM and “inactive”.
The matching figures for `C=C1OC(=O)C=C1Cc1ccc(NC(=O)Cc2cccc(C(F)(F)F)c2)cc1`: 41.9%, 6.15 µM, 8.63 µM, 6.69 µM and “inactive”.
As to `C=C1OC(=O)C=C1Cc1ccc(NC(=O)Cc2ccccc2F)cc1`, the inhibition in assay [1] is 32.8%. Besides, the values for the half-maximal inhibitory concentration (IC50) in the assay with MCF7, with HeLa and in the assay on A549 were 48.3 µM, 40.5 µM and 32 µM, respectively. Also, the inhibition result in assay [2] was “inactive”.
In the same order, the values of `C=C1OC(=O)C=C1Cc1ccc(NC(=O)Cc2ccccc2C(F)(F)F)cc1` are 32.3%, 48.7 µM, 37.5 µM, 37.5 µM and “inactive”.

(Values after ChEMBL document CHEMBL3994612, “Novel 4-(4-substituted amidobenzyl)furan-2(5H)-one derivatives as topoisomerase I inhibitors” (Eur J Med Chem, 2017).)
